CHOP inh: inhibitors of CHOP promoter induction, primary screen, cell-based, unfolded protein response, luciferase reporter; CHO-K1 CHOP-promoter luciferase, tunicamycin-induced, 15-18 h; inhibition, % at 10 µM; 220,000 tested, 3.8% active; AID 2732, 2010;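 active = compounds that reduced the stress-induced luciferase reporter signal by more than about 70% of percent inhibition, limit read from the data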;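 also: 0% = tunicamycin plus vehicle and 100% = wells without tunicamycin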
Jurkat NFkB inh: inhibitors of induced NF-kB luciferase reporter, primary screen, TCR NF-kB activation inhibitor project, cell-based, luminescence, uHTS | Jurkat, PMA/ionomycin-induced NF-kB luciferase reporter | inhibition, % at 4 µM | 330,000 tested, 0.53% active; in the data active = inhibition above about 50%
UPR XBP1 act: activators of adaptive XBP1 UPR arm, primary screen, cell-based, CHO-XBP1 luciferase reporter, luminescence, uHTS | 330,000 tested, 0.33% active | activation, % at 20 µM | AID 463104, 2010 | IRE1-XBP1 UPR activation; percent of tunicamycin response, DMSO as zero;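 active = versus positive control, 20 µM dose yields 30% or more activation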;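 also: 100% = tunicamycin at 10 µg/mL and 0% = DMSO only wells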
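Test system: CHO-XBP1 luciferase reporter cells | Buffer or medium: Serum-containing F12 medium, 10% FBS | Schedule: 6 h compound exposure at 37 °C, 5% CO2 | Detection: Steady-Glo luciferase glow luminescence, 10 min after reagent addition | Read-out basis: Activation, % of tunicamycin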
697 NFkB inh: inhibitors of PMA/ionomycin-induced NF-kB reporter, 697 cells, primary screen, B-cell NF-kB inhibitor project, cell-based, luminescence, uHTS; 697 B-cell NF-kB luciferase reporter, 16 h; inhibition, % at 4 µM; 330,000 tested, 0.33% active; AID 435022, 2010; in the data active = inhibition above about 35%
Gli-Sufu block: Gli-Sufu pathway antagonists, primary screen, luciferase luminescence, Sufu-KO-LIGHT cells, uHTS. Sufu-KO-LIGHT fibroblasts, Gli luciferase reporter luminescence. inhibition, % at 5 µM. 340,000 tested, 0.74% active. AID 588413, 2011;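 active = inhibition above about 55%, limit read from the data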;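 also: 0% = DMSO-treated cells and 100% = wells with medium but no cells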
UPR CHOP act: activators of apoptotic CHOP UPR arm, primary screen, cell-based, CHO-CHOP luciferase reporter, luminescence, uHTS | UPR activation; percent of tunicamycin response over DMSO baseline | activation, % at 10 µM | 330,000 tested, 0.34% active | AID 449763, 2010;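 active = at 10 µM dose, activation of 40% or more, normalized to positive control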;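 also: 100% = tunicamycin at 10 µg/mL and 0% = DMSO alone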
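Test system: CHO-CHOP cells, stable luciferase reporter of PERK-eIF2a-CHOP signalling | Quantity: 500 CHO-CHOP cells per well | Buffer or medium: F12 plus 10% serum | Compound dosing: 10 µM single point, 0.5% DMSO | Schedule: 6 h compound treatment, 37 °C | Signal: Luciferase luminescence | Control set: Tunicamycin high control, DMSO low control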
UPR XBP1 confirm: IRE1-XBP1 UPR arm activators, confirmation, cell-based, CHO-XBP1 luciferase reporter, luminescence, single concentration; shares compounds with UPR XBP1 act; activation, % at 20 µM; 1,000 tested, 63% active; AID 485299, 2010;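 active = reporter signal at least 30% of the positive control's activation in two or more of four replicate wells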;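 also: plate controls were DMSO negative control for no effect and tunicamycin 10 µg/mL positive control for full effect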
* hit, by the source's call; nt = no result given. Shown are actives, neighbours in structure and some others; about 3.9% of the full set was active somewhere.

SMILES	CHOP inh	Jurkat NFkB inh	UPR XBP1 act	697 NFkB inh	Gli-Sufu block	UPR CHOP act	UPR XBP1 confirm
COc1ccc(C2(C)NC(=O)N(CC(=O)NCc3ccccc3)C2=O)cc1OC (stereo not drawn)	nt	-8.0	-0.2	-4.3	16.3	0.6	nt
Cc1ccc(-n2nc3c(N4CCC(C(=O)NCCc5cccs5)CC4)nnc(C)c3c2C)cc1	nt	36.7	31.1*	-41.0	26.9	5.4	45.5*
COc1ccc(Nc2nc(N)c([N+](=O)[O-])c(NC3CCCCC3)n2)cc1	nt	-2.7	52.9*	-0.6	-12.7	1.4	34.5*
Cn1nc(C(F)(F)F)c(/C=N/OC(=O)c2ccccc2)c1SCc1ccc(Cl)cc1	57.3	-9.3	48.2*	3.7	16.0	11.9	89.5*
O=C(CN1C(=O)C(=O)N(C2CCCC2)C1=O)Nc1cc(Cl)ccc1[N+](=O)[O-]	nt	-2.5	-1.0	13.6	7.0	0.0	nt
O=C(Oc1ccc2c(c1)OCC2=O)c1ccccc1	24.1	-6.9	37.3*	-11.1	0.0	7.2	24.0
COn1c(SC(C)C)nc2ccccc2c1=O	29.0	-1.7	1.9	5.5	1.9	0.6	nt
COc1ccc(-c2cn(-c3ccc(SC(F)F)cc3)c3[n+]2CCC3)cc1OC	-21.5	-5.8	-0.2	2.8	2.1	2.3	nt
Cn1nc(C(F)(F)F)c(/C=N/OC(=O)c2ccccc2Cl)c1SCc1ccccc1Cl	34.8	1.9	89.4*	-0.8	21.9	26.0	97.8*
CN1C(=O)/C(=C/c2ccc(OCc3ccccc3F)cc2)NC1=S	nt	2.0	-2.5	-1.9	0.2	0.5	nt
c1ccc(-c2sc3ccccc3c2-c2ccc(OCCN3CCCC3)cc2)cc1	nt	5.6	32.3*	3.9	2.6	3.4	19.2
COc1ccc2cc1Oc1ccc(cc1)C[C@H]1c3c(cc(OC)c4c3Oc3c(ccc5c3[C@H](C2)N(C)CC5)O4)CCN1C	nt	7.6	68.3*	8.4	13.6	19.0	52.2*
CCNC(=O)C(=O)Nc1ccc([N+](=O)[O-])cc1	-2.0	2.0	1.5	13.5	-1.4	2.0	nt
COc1ccc(OC)c(NS(=O)(=O)c2ccc3c(c2)C(C)(C)C(=O)N3C)c1	nt	-8.6	-1.2	7.3	-11.8	-0.5	nt
Cc1ccc(OCC(=O)NNC(=O)C2CSC3(C)CCC(=O)N23)cc1 (stereo not drawn)	nt	-5.7	3.0	20.1	1.3	-2.2	nt
O=C(c1cccs1)N1CCc2ccccc21	12.0	-62.1	3.7	-26.2	-34.9	4.7	nt
COc1cccc(-c2sc3ccccc3c2-c2ccc(OCCN(C)C)cc2)c1	nt	-2.4	36.9*	14.7	11.8	2.7	53.5*
CCn1c(SCC(=O)N2CCN(c3ccccc3)CC2)nc2c([nH]c3ccccc32)c1=O	nt	2.7	31.5*	12.2	18.6	18.0	30.4
CCCNC(=O)NC(=O)CSc1nnc(-c2c[nH]c3ccccc23)o1	nt	-2.0	-2.4	12.9	25.1	1.1	nt
CC(C)CN1C(=O)C(=O)N(CC(=O)NC(C)CCc2ccccc2)C1=O (stereo not drawn)	nt	-0.9	-0.8	-6.7	-17.5	1.4	nt
COc1ccc(CN(CC(O)COCc2ccccc2)S(=O)(=O)c2ccccc2Br)cc1OC (stereo not drawn)	nt	nt	2.4	5.2	-17.4	3.5	nt
O=C(c1ccc(CSc2nc3ccncc3[nH]2)cc1)N1CCCCCC1	22.7	-13.6	-3.9	-85.5	-43.4	-0.1	nt
CCCN(CC(=O)Nc1ccccc1C)C(=O)Cc1c(C)nc2ccccc2c1C	nt	5.5	-2.2	-1.9	-0.5	1.1	nt
COc1ccc(N(CC(=O)Nc2c(C)n(C)n(-c3ccccc3)c2=O)S(=O)(=O)c2ccccc2)cc1OC	-0.3	-4.2	89.8*	8.9	-0.2	1.0	0.7
